The values below come from ChEMBL document CHEMBL1127071, “Structure-activity relationships of C-terminal endothelin hexapeptide antagonists” (J Med Chem, 1993).

Structures are written as SMILES. Where a SMILES comes first, the peptide text is derived from it. [ ]: non-standard residue; d: D form. dDip = N[C@@H](C(=O)O)C(c1ccccc1)c1ccccc1; Orn = NCCC[C@H](N)C(=O)O

In assay [1] the target is T1, Endothelin receptor (Rattus norvegicus, UniProt P26684+P21451).
T1 sequence (P26684 whole entry): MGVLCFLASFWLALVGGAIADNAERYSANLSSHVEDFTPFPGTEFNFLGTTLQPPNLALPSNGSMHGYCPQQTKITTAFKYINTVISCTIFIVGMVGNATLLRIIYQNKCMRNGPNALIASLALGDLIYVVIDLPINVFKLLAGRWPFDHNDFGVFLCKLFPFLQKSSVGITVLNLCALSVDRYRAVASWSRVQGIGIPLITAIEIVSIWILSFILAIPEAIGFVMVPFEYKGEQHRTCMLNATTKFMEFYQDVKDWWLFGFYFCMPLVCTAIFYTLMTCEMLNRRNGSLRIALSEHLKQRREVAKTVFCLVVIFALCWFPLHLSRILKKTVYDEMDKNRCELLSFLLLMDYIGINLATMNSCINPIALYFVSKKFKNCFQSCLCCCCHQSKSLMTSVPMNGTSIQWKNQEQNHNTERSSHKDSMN
T1 sequence (P21451 whole entry): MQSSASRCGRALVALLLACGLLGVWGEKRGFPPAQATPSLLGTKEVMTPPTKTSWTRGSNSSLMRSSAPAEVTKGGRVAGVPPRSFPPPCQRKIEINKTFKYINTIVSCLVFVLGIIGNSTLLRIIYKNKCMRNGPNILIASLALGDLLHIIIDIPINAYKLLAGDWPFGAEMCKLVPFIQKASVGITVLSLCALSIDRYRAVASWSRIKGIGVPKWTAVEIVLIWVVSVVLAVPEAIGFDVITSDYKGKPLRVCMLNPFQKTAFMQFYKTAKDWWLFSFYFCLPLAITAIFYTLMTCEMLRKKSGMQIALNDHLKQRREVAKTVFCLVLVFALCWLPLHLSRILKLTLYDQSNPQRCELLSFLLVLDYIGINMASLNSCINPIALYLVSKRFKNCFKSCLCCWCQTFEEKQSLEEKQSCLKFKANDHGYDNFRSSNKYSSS
The experiment in a line: Binding affinity against Endothelin receptor from rat heart ventricle. Format: protein assay.

The species named for assay [2] is Rattus norvegicus. The experiment in a line: Inhibition of ET-1 stimulated inositol phosphate accumulation in rat fibroblast. Format: functional, organism-based. In outline: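 Rat skin fibroblasts prelabelled with [3H]inositol; ET-1-stimulated accumulation of total [3H]inositol phosphates in presence of Li+, measured by anion-exchange chromatography.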
The target of assay [3] is T2, Endothelin receptor type B (Rattus norvegicus, UniProt P21451).
T2 sequence (P21451 whole entry): T1 sequence (P21451 whole entry)
Description: (§1) Effective concentration against Endothelin B receptor from rat cerebellum. Format: tissue-based. In outline: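 Competition binding of 30 pM [125I]-ET-1 (2,000 Ci/mmol) to 5 µg membranes: rabbit renal artery vascular smooth muscle (ETA) or adult rat cerebellum (ETB). Buffer is 20 mM Tris, 2 mM EDTA, 100 µM PMSF and 100 µM bacitracin, pH 7.4, 37 °C, 2 h. Reaction stopped by GF/B filtration. Nonspecific binding measured with 100 nM ET-1. Triplicate points; IC50 from a one-site nonlinear fit.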

The species entered for assay [4] is Oryctolagus cuniculus. Description: Effective concentration against ET-1 stimulated arachidonic acid release in rabbit renal artery vascular smooth muscle cells. Format: functional. The method in brief:
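Confluent rabbit renal artery smooth muscle cells loaded 18 h at 37 °C with 0.25 µCi/mL [3H]arachidonic acid in DME/F12 with 0.5% FCS. Cells washed in Hank's/10 mM HEPES/fatty acid-free BSA buffer with three 5-min incubations. Then exposed 30 min to test compound (1 nM to 1 µM) plus 0.3 nM ET-1. Released [3H] counted by liquid scintillation; IC50 determined.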

Assay [5] addresses T2, Endothelin receptor type B. The assay is described as §1. It counts as tissue-based. The source holds these as a separate data set.
The species named for assay [6] is Oryctolagus cuniculus. The experiment in a line: Inhibition of ET-1 stimulated arachidonic acid release in rabbit renal artery vascular smooth muscle cells. Format: functional.

By IC50 is commonly meant the concentration that inhibits the measured activity by half. For the compound `CC[C@H](C)[C@H](NC(=O)[C@@H](NC(=O)[C@@H](CC(=O)O)NC(=O)[C@H](CC(C)C)NC(=O)[C@H](Cc1c[nH]cn1)NC(C)=O)[C@@H](C)CC)C(=O)N[C@@H](Cc1c[nH]c2ccccc12)C(=O)O`, the IC50 in assay [1] was 37000 nM; in assay [2], more than 50000 nM.

As to `CC[C@H](C)[C@H](NC(=O)[C@H](CC(=O)O)NC(=O)[C@H](CC(C)C)NC(=O)[C@H](Cc1c[nH]cn1)NC(C)=O)C(=O)N[C@H](C(=O)N[C@@H](Cc1c[nH]c2ccccc12)C(=O)O)[C@@H](C)CC`, the figures for the half-maximal inhibitory concentration (IC50) in assay [1] and in assay [2] were 58000 nM and 50000 nM, respectively.

What is called EC50 is the concentration that produces a half-maximal response. Low values mean an effect from little substance, high ones a need for much substance. For the compound `CC[C@H](C)[C@H](NC(=O)[C@H](CC(=O)O)NC(=O)[C@H](CC(C)C)NC(=O)[C@H](NC(C)=O)C(c1ccccc1)c1ccccc1)C(=O)N[C@H](C(=O)N[C@@H](Cc1c[nH]c2ccccc12)C(=O)O)C(C)C` (Ac-[dDip]LDIVW-OH), the EC50 in assay [3] is 6000 nM; in assay [4], 2600 nM.

As for `CC[C@H](C)[C@H](NC(=O)[C@H](CC(=O)O)NC(=O)[C@H](CC(C)C)NC(=O)[C@H](NC(C)=O)C(c1ccccc1)c1ccccc1)C(=O)N[C@H](C(=O)N[C@@H](Cc1ccc(O)cc1)C(=O)O)[C@@H](C)CC` (Ac-[dDip]LDIIY-OH), the EC50 in assay [3] amounted to 6100 nM; in assay [4], 4300 nM.

As to `CC[C@H](C)[C@H](NC(=O)[C@H](CC(=O)O)NC(=O)[C@H](CC(C)C)NC(=O)[C@H](N)C(c1ccccc1)c1ccccc1)C(=O)N[C@H](C(=O)N[C@@H](Cc1c[nH]c2ccccc12)C(=O)O)[C@@H](C)CC` (H-[dDip]LDIIW-OH), the midpoint of the response in assay [3], the EC50, lay at 1900 nM.

Regarding `CC[C@H](C)[C@H](NC(=O)[C@@H](NC(=O)[C@H](CC(=O)O)NC(=O)[C@H](CC(C)C)NC(=O)[C@H](NC(C)=O)C(c1ccccc1)c1ccccc1)C(C)C)C(=O)N[C@@H](Cc1c[nH]c2ccccc12)C(=O)O` (Ac-[dDip]LDVIW-OH), the 50% effective concentration (EC50) worked out at 50 nM in assay [3] and 29 nM in assay [4].

As to `CC[C@H](C)[C@H](NC(=O)[C@H](Cc1ccccc1)NC(=O)[C@H](CC(C)C)NC(=O)[C@H](NC(C)=O)C(c1ccccc1)c1ccccc1)C(=O)N[C@H](C(=O)N[C@@H](Cc1c[nH]c2ccccc12)C(=O)O)[C@@H](C)CC` (Ac-[dDip]LFIIW-OH), the values for the EC50 in assay [3] and in assay [4] were 60 nM and 1300 nM, respectively.

Take `CC[C@@H](C)[C@@H](NC(=O)[C@@H](NC(=O)[C@H](CC(=O)O)NC(=O)[C@H](CC(C)C)NC(=O)[C@H](Cc1c[nH]cn1)NC(C)=O)[C@@H](C)CC)C(=O)N[C@@H](Cc1c[nH]c2ccccc12)C(=O)O`: the IC50 in assay [1] is 16900 nM; in assay [2] it was more than 100000 nM.

Take `CC[C@H](C)[C@H](NC(=O)[C@H](CC(=O)O)NC(=O)[C@H](CCCN)NC(=O)[C@H](NC(C)=O)C(c1ccccc1)c1ccccc1)C(=O)N[C@H](C(=O)N[C@@H](Cc1c[nH]c2ccccc12)C(=O)O)[C@@H](C)CC` (Ac-[dDip][Orn]DIIW-OH): the EC50 in assay [3] was found to be 150 nM; in assay [4], 30 nM.

Turning to `CC[C@H](C)[C@H](NC(=O)[C@H](CC(=O)O)NC(=O)[C@H](CCC(=O)O)NC(=O)[C@@H](Cc1ccccc1)NC(C)=O)C(=O)N[C@@H](Cc1c[nH]c2ccccc12)C(=O)O`, the IC50 is 740 nM in assay [1], 840 nM in assay [5] and 600 nM in assay [6].

For `CC[C@H](C)[C@H](NC(=O)[C@H](CC(=O)O)NC(=O)[C@H](CCC(=O)O)NC(=O)[C@H](NC(C)=O)C(c1ccccc1)c1ccccc1)C(=O)N[C@H](C(=O)N[C@@H](Cc1c[nH]c2ccccc12)C(=O)O)[C@@H](C)CC` (Ac-[dDip]EDIIW-OH), the EC50 was 52 nM in assay [3] and 130 nM in assay [4].
